Activity calls are given as the source filed them. No cut-off for these calls is given here.

One assay deals with PC12. Briefly: Restoration of mitochondrial membrane potential in Abeta1-42 induced rat PC12 cells at 10 uM preincubated for 3 hrs followed by Abeta1-42 induction and measured after 24 hrs by JC-1 staining based analysis. The assay is classed as cell-based. As to conditions: time 27.0 hrs. In short, it runs like this:
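PC12 cells pretreated 3 h, then exposed to 10 μM Aβ1–42 oligomer for 24 h. Cells were loaded with JC-1 (10 μg/mL, serum-free medium) for 30 min at 37 °C and washed twice in PBS. Plate-reader fluorescence was read as red (ex 560/em 595) and green (ex 485/em 535); Δψm = red/green ratio, normalized to control. Mean ± SEM, three experiments.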

Assay [1] relates to Mus musculus. Briefly: Anti-alzheimer activity in hippocampus of APP/PS1 dE9 double transgenic mouse model assessed as increase in […] at 1 to 10 mg/kg, ip administered once daily for 30 consecutive days […]. The assay is classed as functional, organism-based. Conditions: dose 1-10 mg/kg, time 30.0 day. An outline of the steps:
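Hippocampal tissue from dosed APP/PS1 mice was lysed in RIPA. SOD activity was read by WST-8/xanthine oxidase formazan kit assay and MDA by lipid peroxidation kit, with absorbance on a microplate reader.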

Assay [2] relates to Mus musculus. In words: Anti-alzheimer activity in hippocampus of APP/PS1 dE9 double transgenic mouse model assessed as reduction in amyloid beta plaque deposition at 1 to 10 mg/kg, ip administered once daily for 30 consecutive days by immunofluorescence staining. The assay is classed as functional, organism-based. Conditions: dose 1-10 mg/kg, time 30.0 day. An outline of the steps:
(§1)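 Brains from dosed female APP/PS1 mice (10 months) were fixed in 4% paraformaldehyde at 4 °C for 24–48 h, taken through a sucrose gradient and OCT, and cut into 15 μm sections. Sections were permeabilized with 0.3% Triton X-100, blocked in 10% BSA for 1 h, and incubated with primary antibody overnight at 4 °C (1:200). Secondary was 1:500 for 1 h at 25 °C, with DAPI counterstain and confocal imaging, in triplicate.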

Assay [3] relates to PC-12. Briefly: Induction of apoptosis in Abeta1-42 induced rat PC12 cells assessed as late apoptosis at 10 uM preincubated for 3 hrs followed by Abeta1-42 induction and measured after 24 hrs by Annexin V-FITC/PI staining based flow cytometry analysis (reference value: 0.7%). Conditions: time 27 hrs. The assay is classed as functional. A general note: A flow cytometer gives signals particle by particle.

Assay [4] deals with Mus musculus. In words: Anti-alzheimer activity in hippocampus of APP/PS1 dE9 double transgenic mouse model as reduction in neuronal apoptosis at 1 to 10 mg/kg, ip administered once daily for 30 consecutive days by immunofluorescence analysis. The assay is classed as functional, organism-based. As to conditions: dose 1-10 mg/kg, time 30.0 day. In short, it runs like this:
as §1

The subject of assay [5] is Mus musculus. Briefly: Anti-alzheimer activity against APP/PS1 dE9 double transgenic mouse model assessed as increase in platform crossings at 10 mg/kg, ip administered once daily for 30 consecutive days […] by morris water maze test. The assay is classed as functional, organism-based. An outline of the steps: (§2)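 Female APP/PS1 mice, 10 months old, about 30 g, 10 per group. Dosing was intraperitoneal in 1× PBS, once daily for one month (1 or 10 mg/kg test; 5 mg/kg donepezil). WT and untreated APP/PS1 controls got PBS. Morris water maze: training days 1–4, averaged escape latency. Day-5 probe trial ran 60 s with the platform removed, recording platform crossings and time per quadrant. Mean ± SEM.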

For assay [6], the system named is Mus musculus. Briefly: Anti-alzheimer activity against APP/PS1 dE9 double transgenic mouse model assessed as increase in time spent in the target quadrant at 10 mg/kg, ip administered once daily for 30 consecutive days measured on day 5 by morris water maze test. As to conditions: time 35.0 day. The assay is classed as functional, organism-based. In short, it runs like this: as §2

Assay [7] concerns Mus musculus. In words: Anti-alzheimer activity in hippocampus of APP/PS1 dE9 double transgenic mouse model assessed as increase in the level of PSD95 at 10 mg/kg, ip administered once daily for 30 consecutive days by Western blot analysis. The assay is classed as functional, organism-based. Conditions: time 30.0 day. An outline of the steps: (§3)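 Hippocampal homogenates from dosed APP/PS1 mice were extracted in RIPA and protein measured by BCA. Samples were run by SDS electrophoresis, transferred to 0.22 μm PVDF for 90 min, blocked with 5% BSA in TBST for 2 h at RT, and probed with primaries 1:1000 overnight at 4 °C. HRP secondary was applied for 2 h at RT.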
(In general: In western blotting, separated proteins are transferred to a membrane and probed.)

For assay [8], the system named is PC-12. In words: Induction of apoptosis in Abeta1-42 induced rat PC12 cells assessed as early apoptosis at 10 uM preincubated for 3 hrs followed by Abeta1-42 induction and measured after 24 hrs by Annexin V-FITC/PI staining based flow cytometry analysis (reference value: 1.5%). Conditions: time 27 hrs. The assay is classed as functional.
The subject of assay [9] is PC-12. Briefly: Induction of apoptosis in Abeta1-42 induced rat PC12 cells assessed as viable cell at 10 uM preincubated for 3 hrs followed by Abeta1-42 induction and measured after 24 hrs by Annexin V-FITC/PI staining based flow cytometry analysis (reference value: 97.8%). The assay is classed as functional. As to conditions: time 27 hrs.
The subject of assay [10] is Mus musculus. Briefly: Anti-alzheimer activity in hippocampus of APP/PS1 dE9 double transgenic mouse model assessed as suppression in p-JNK level at 10 mg/kg, ip administered once daily for 30 consecutive days by Western blot analysis. The assay is classed as functional, organism-based. As to conditions: time 30.0 day. An outline of the steps:
as §3

The subject of assay [11] is Mus musculus. Briefly: Neuroprotective activity in APP/PS1 dE9 double transgenic mouse model assessed as improvement in spatial memory at 10 mg/kg, ip administered once daily for 30 consecutive days […] by morris water maze test. The assay is classed as functional, organism-based. As to conditions: time 36.0 day. An outline of the steps:
as §2

Assay [12] has as its system Mus musculus. Briefly: Anti-alzheimer activity in hippocampus of APP/PS1 dE9 double transgenic mouse model assessed as reduction in glial cell aggregation at 1 to 10 mg/kg, ip administered once daily for 30 consecutive days by immunofluorescence staining. Conditions: dose 1-10 mg/kg, time 30.0 day. The assay is classed as functional, organism-based. An outline of the steps:
as §1

For assay [13], the system named is PC-12. Briefly: Neuroprotective activity against Abeta1-42 induced rat PC12 cells assessed as increase in cell viability at 10 uM preincubated for 3 hrs followed by Abeta1-42 induction and measured after 24 hrs by MTT assay. Conditions: time 27.0 hrs. The assay is classed as functional, cell-based. In short, it runs like this: (§4)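 PC12 cells were seeded at 5×10^3/well and pretreated 3 h with test compound (range or 10 μM), with or without SP600125 1.25 μM for 0.5 h beforehand. Cells were then exposed to 10 μM Aβ1–42 oligomers for 24 h. MTT 0.5 mg/mL was added for 3–4 h, formazan dissolved in DMSO, and absorbance read at 570 nm. Viability is given as % of control.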
A general note: Formazan colour is commonly taken as a measure of viable cells.

Assay [14] has as its system PC-12. In words: Neuroprotective activity against Abeta1-42 induced rat PC12 cells assessed as […] at 1.25 to 10 uM preincubated for 3 hrs followed by Abeta1-42 induction and measured after 24 hrs by MTT assay. The assay is classed as functional, cell-based. Conditions: dose 1.25-10 µM, time 27.0 hrs. In short, it runs like this:
as §4

For assay [15], the system named is PC-12. In words: Neuroprotective activity in Abeta1-42 induced rat PC12 cells assessed as decrease in cleaved caspase-3 level at 10 uM preincubated for 3 hrs followed by Abeta1-42 induction and measured after 24 hrs. The assay is classed as functional, cell-based. Conditions: time 27.0 hrs. An outline of the steps:
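Aβ1–42 challenge in PC12 cells was 10 μM for 24 h after 3 h pretreatment at 10 μM. SP600125 (1.25 μM) was added 0.5 h before pretreatment where used. Cells were lysed in RIPA and protein measured by BCA. Blotting used PVDF transfer, 5% BSA/TBST block for 2 h, primaries 1:1000 overnight at 4 °C, and HRP secondary for 2 h. Bcl-2/Bax ratio and band intensities were quantified.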

Assay [16] relates to PC-12. Briefly: Neuroprotective activity against Abeta1-42 induced rat PC12 cells assessed as reduction in LDH release at 10 uM preincubated for 3 hrs followed by Abeta1-42 induction and measured after 24 hrs by LDH release assay. The assay is classed as functional, cell-based. As to conditions: time 27.0 hrs. An outline of the steps:
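PC12 cells were pretreated 3 h with 10 μM, then incubated 24 h with or without 10 μM Aβ1–42. LDH released into the supernatant was measured.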

Take `C=C[C@@]1(C)Cc2occ(C)c2[C@@H]2OC(=O)C(=C)[C@@H]21` [ISOLINDERALACTONE]: the outcome in the assay on PC12, in the assay with Mus musculus [1], in the assay on Mus musculus [2], in the assay on Mus musculus [4], in the assay on Mus musculus [5] and with Mus musculus [6] was Active. Also, the result in the assay on Mus musculus [7], with Mus musculus [10], with Mus musculus [11], in the assay with Mus musculus [12], with PC-12 [13] and in the assay with PC-12 [14] was Active. The result in the assay with PC-12 [15] and in the assay with PC-12 [16] was Active. Moreover, the Activity is recorded as 0.4% with PC-12 [3], 2% in the assay on PC-12 [8] and 97.6% in the assay on PC-12 [9].

The values above are taken from ChEMBL document CHEMBL5390295, “Isolinderalactone Ameliorates the Pathology of Alzheimer's Disease by Inhibiting the JNK Signaling Pathway” (2023).
